Assay outcomes from PubChem BioAssay.
M18AAP inhibitor = PfM18AAP inhibitors, malaria aminopeptidase, primary screen, biochemical, QFRET, recombinant enzyme; H-Glu-NHMec fluorogenic cleavage; 290,000 compounds, 1.2% hits; inhibition, % at 7.35 µM; M18 aspartyl aminopeptidase (Plasmodium falciparum 3D7);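 active means inhibition above the campaign mean inhibition over all tested compounds plus 3 SD, cut at about 28% in these data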;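 further: 0% = plate median of test compound wells and 100% = 2 mM ZnCl2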
IMP-1 inh = IMP-1 metallo-beta-lactamase inhibitors, primary screen, biochemical, epi-absorbance readout, Pseudomonas aeruginosa enzyme. purified IMP-1, nitrocefin hydrolysis, epi-absorbance fluorescence. inhibition, % at 5.6 µM. 290,000 compounds, 0.45% hits. AID 1556, 2009;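 active means inhibition above the mean plus 3 SD of all compounds in the same screening run, cut at about 4.5% in these data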;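 further: 0% = IMP-1 with DMSO and 100% = DMSO wells lacking enzyme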
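System – purified recombinant IMP-1 beta-lactamase · Input – IMP-1 dispensed at 0.2 nM · Timing – 15 min preincubation plus 25 min reaction at 25 °C · Signal – Epi-absorbance fluorescence, 480 nm excitation, 530 nm emission · Measure – percent IMP-1 inhibition derived from blank-referenced optical density · Controls – Enzyme-plus-DMSO low control, enzyme-free DMSO high control · Replication – singlicate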
sPLA2-III inh = human group III sPLA2 inhibitors, primary screen, biochemical, QFRET, BODIPY PC-A2 liposome substrate | Group 3 secretory phospholipase A2 (Homo sapiens), Q9NZ20 | QFRET BODIPY PC-A2 liposome hydrolysis, fluorescence | inhibition, % at 12.2 µM | 370,000 compounds, 0.56% hits | AID 743126, 2013;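 active means inhibition above mean plus 3 SD of compounds lying within the high and low control bounds, cut at about 19% in these data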;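 further: 0% = median of test compound wells and 100% = no enzyme DMSO wells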
Target sequence (Q9NZ20 whole entry, looked up): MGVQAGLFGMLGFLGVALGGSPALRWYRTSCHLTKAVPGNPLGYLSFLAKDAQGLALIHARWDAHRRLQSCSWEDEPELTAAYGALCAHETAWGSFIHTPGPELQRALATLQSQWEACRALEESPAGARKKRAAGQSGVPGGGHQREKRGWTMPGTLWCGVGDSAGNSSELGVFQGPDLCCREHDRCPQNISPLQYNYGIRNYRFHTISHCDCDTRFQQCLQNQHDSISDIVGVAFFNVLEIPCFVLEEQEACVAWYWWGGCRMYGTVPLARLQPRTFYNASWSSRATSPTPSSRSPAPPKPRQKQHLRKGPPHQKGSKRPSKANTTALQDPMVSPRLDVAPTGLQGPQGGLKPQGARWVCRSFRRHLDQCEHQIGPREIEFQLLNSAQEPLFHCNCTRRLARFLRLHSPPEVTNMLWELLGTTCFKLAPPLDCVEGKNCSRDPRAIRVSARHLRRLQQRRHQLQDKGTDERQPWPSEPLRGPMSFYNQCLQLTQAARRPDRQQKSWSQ
VIM-2 inhibitor = VIM-2 metallo-beta-lactamase inhibitors, primary screen, biochemical, epi-absorbance readout, Pseudomonas aeruginosa enzyme. purified VIM-2, nitrocefin hydrolysis, epi-absorbance fluorescence. inhibition, % at 5.6 µM. 290,000 compounds, 0.89% hits. AID 1527, 2009;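 active means inhibition above the mean of all tested compounds plus 3 SD, cutoff set per screening run, cut at about 7.5% in these data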;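 further: red hydrolysis product quenches plate fluorescence so inhibitors raise well fluorescence; 0% = enzyme with DMSO and 100% = DMSO without enzyme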
hGIII sPLA2 conf = human group III sPLA2 inhibitors, confirmation, biochemical, QFRET, triplicate | inhibition, % at 12.2 µM | AID 743280, 2014 | shares compounds with sPLA2-III inh | recombinant hGIII-sPLA2, BODIPY PC-A2 QFRET fluorescence | 2,000 compounds, 34% hits;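 active means mean inhibition across triplicates above the hit cutoff set in the earlier primary screen, cut at about 19% in these data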;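 further: 0% = enzyme with DMSO and 100% = DMSO wells lacking enzyme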
BODIPY interf = 535nm fluorescence optical interference, confirmation, artefact control for HGIII-sPLA2 inhibitor project, biochemical, QFRET; shares compounds with sPLA2-III inh; BODIPY FL product fluorescence interference; inhibition, % at 12.2 µM; 2,000 compounds, 8.5% hits;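 active means average inhibition above the solvent-only control mean plus 3 SD, cut at about 6% in these data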;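 further: 0% = DMSO with substrate plus product and 100% = DMSO with substrate alone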
BODIPY interf DR = 535nm fluorescence optical interference, dose response, artefact control for HGIII-sPLA2 inhibitor project, biochemical, QFRET; BODIPY FL product fluorescence interference, cell-free; IC50, µM; shares compounds with sPLA2-III inh; 240 tested, under 10 active; AID 743455, 2014;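 active means IC50 at or below 10 µM; inactive means IC50 above 10 µM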
An asterisk follows results filed as active; nt = no result shown; ! = a repeat was not active. Hits are enriched below; roughly 2.4% of the tested compounds scored in any of these assays.

SMILES	M18AAP inhibitor	IMP-1 inh	sPLA2-III inh	VIM-2 inhibitor	hGIII sPLA2 conf	BODIPY interf	others
NNC(=S)Nc1ccc(S(=O)(=O)N2CCOCC2)cc1	3	-2	-9	-1	nt	nt
CSc1sccc1/C=N/O	5	-4	4	-1	nt	nt
CCCCCCC(=O)N(O)C1CC(=O)N(Cc2ccccc2)C1=O (centres undefined)	2	-3	-8	-3	nt	nt
Cc1ccc(NC(=S)NNC(=O)CSc2nc3ccccc3c(=O)n2-c2ccc(C)cc2)cc1	12	-5	28*	-2	24*	4
CCOC(=O)c1cc(C#N)c(SCC(=O)c2cc(C#N)c(SC)nc2C)nc1C	nt	nt	20*	nt	-11	-3
Oc1ccccc1C=NNC(=S)NC1CC2C=CC1C2 (centres undefined)	nt	nt	21*	nt	24*	6
Cc1cc2nc(/N=C(\N)NC(=O)N3c4ccccc4Sc4ccccc43)nc(C)c2cc1C	-1	-4	21*	-2	2	0
CCOc1ccc(C2OCCC(C)O2)cc1OC (centres undefined)	nt	nt	20*	nt	2	-6
Cc1c(O)c2c(=O)n(-c3ccccc3)c(-c3ccccc3)cc2oc1=O	-2	-2	20*	0	7	-5
COCc1[nH]nc2c1C(c1ccc(F)cc1)N(Cc1ccccc1)C2=O (centres undefined)	nt	nt	-11	nt	nt	nt
Cn1c(=O)c2cc(S(=O)(=O)N3CCN(c4ccccc4Cl)CC3)ccc2n(C)c1=O	nt	nt	6	nt	nt	nt
Cc1ccc(C)c(C(C)NC(=S)NCc2ccc(F)cc2)c1 (centres undefined)	-10	-4	-8	-4	nt	nt
O=c1[nH]nc(SCCS(=O)(=O)c2ccc(F)cc2)n1-c1ccc2c(c1)OCCO2	5	0	21*	0	5	-9
CCc1ccc(O)c(N=Cc2cccc(C)c2O)c1	13	-3	-18	-2	nt	nt
COc1ccc(C(=O)NC(=S)NNC(=O)c2ccncc2)cc1Br	nt	nt	29*	nt	26*	4
S=C(Nc1ccccc1I)OC1CCC12CCC(c1ccccc1)CC2 (centres undefined)	nt	nt	10	nt	nt	nt
O=C(COCc1ccccc1)N1CC[C@H]2[C@H](CCCN2Cc2ccccc2)C1	nt	nt	-2	nt	nt	nt
S=c1[nH]nc(-c2cc(-c3ccco3)[nH]n2)n1-c1cccc2ccccc12	-1	-2	4	-1	nt	nt
CC[n+]1ccc(/C=C/c2ccc(N(C)C)cc2)c2ccccc21	10	-10	24*	-7	46*	-11	BODIPY interf DR=>122
O=C(Nc1nnc(-c2ccccc2F)s1)C1CCN(S(=O)(=O)c2ccc(Cl)cc2)CC1	-3	-1	23*	-1	-7	-8
O=C(NNc1cc(C(F)(F)F)nc2ccccc12)Nc1cccc(Cl)c1	27	-3	-10	-2	nt	nt
CC(=O)N1CCN(c2cc(C)nc3nc(C)nn23)CC1	nt	nt	3	nt	nt	nt
COc1ccc(C)cc1NCc1ccc([N+](=O)[O-])cc1	-6	-3	19*	-1	15	-2
Cn1cccc1CC(=O)NN=Cc1cccc(F)c1	nt	nt	-4	nt	nt	nt
CCCP(=O)(CCC)CCP(=O)(c1ccccc1)c1ccccc1	2	-4	20*	-2	4	-11
SMILES	M18AAP inhibitor	IMP-1 inh	sPLA2-III inh	VIM-2 inhibitor	hGIII sPLA2 conf	BODIPY interf	others
C=CCSc1nc2sc3c(c2c(=O)[nH]1)CC(C)(C)OC3	nt	nt	-2	nt	nt	nt
CCOc1ccc2[nH]c(=O)c(CN(Cc3nnnn3Cc3ccco3)C3CCCCC3)cc2c1	3	4	-15	6	nt	nt
COc1ccc(C(=O)NCc2cc(C)nc3ccccc23)cc1	-1	-3	-1	-1	nt	nt
S=c1[nH]nc(C2CCCCC2)n1/N=C/c1cccc(Cl)c1Cl	1	-3	-6	-5	nt	nt
Cc1ccc2c(=O)n3c(nc2c1)C(Cc1ccc(O)cc1)NC(=O)c1cc2ccccc2cc1-3 (centres undefined)	nt	nt	-18	nt	nt	nt
CC[n+]1c(/C=C/c2ccc(N(C)C)cc2)ccc2ccccc21	5	-10	25*	-8	43*	-14	BODIPY interf DR=>122
CCCCC(=O)NC(c1ccco1)c1cc(Cl)c2cccnc2c1O (centres undefined)	20	-3	23*	-2	19	-7
Cc1ccc(OCC(=O)Nc2cc(S(=O)(=O)N3CCCCC3)ccc2C)c([N+](=O)[O-])n1	-14	-1	21*	-1	3	-14
CCN(Cc1cccs1)c1ncnc2ccc(-c3ccc4c(c3)OCO4)cc12	nt	nt	-13	nt	nt	nt
COc1ccc(S[C@]2(C(=O)NC(C)C)CC(=O)N[C@@H]2c2ccc(OC)cc2)cc1	nt	nt	8	nt	nt	nt
N#C/C(=C\c1ccc2c(c1)OCCO2)C(=O)NC1CCCCC1	1	-3	24*	-3	1	-11
COc1ccc(C(=O)Nc2ccc(S(=O)(=O)N3CCN(C)CC3)cc2)cc1	nt	nt	-4	nt	nt	nt
COC(=O)[C@]12C[C@H](CC(=O)N3CCN(C(=O)C4CC4)CC3)C(=O)N(Cc3ccco3)C1=C[C@H](C(C)C)O[C@@H]2C1CC1	nt	nt	20*	nt	-3	-20
Cc1ccc(S(=O)(=O)CCC(=O)NCc2ccccc2F)cc1	nt	nt	3	nt	nt	nt
O=C(Cc1ccccc1)NNC(=S)Nc1ccccc1	19	-5	13	-2	nt	nt
S=c1[nH]nc(-c2ccc(Cl)cc2)n1CCCN1CCOCC1	14	-3	20*	8.4*	6	-4
Cc1cccc(NC2=C(NC(=O)c3ccccc3)C(=O)c3ccccc3C2=O)c1	-7	-3	24*	0	23*	4
COc1ccc(OC)c(CN2C(=O)CCCCC2(C)c2nnnn2C2CCCC2)c1 (centres undefined)	nt	nt	3	nt	nt	nt
CC(=O)Oc1ccc(C2=Cc3ccc(OC(C)=O)cc3OC2C)cc1 (centres undefined)	nt	nt	-17	nt	nt	nt
Cc1ccc(C(=O)C2CCN(CC(=O)N3CC(C)CC(C)C3)CC2)cc1 (centres undefined)	nt	nt	-1	nt	nt	nt
O=C(NCCCl)Nc1ncn[nH]1	nt	nt	13	nt	nt	nt
CCN1C(=O)/C(=C/C=C2\C=CN(CC)c3ccccc32)SC1=S	12	-5	13	-4	nt	nt
CCN(CC)c1ccc(C=NNC(=O)c2cc(-c3ccc(C)c(C)c3)n[nH]2)c(O)c1	nt	nt	21*	nt	31*	3	BODIPY interf DR=>122
O=C(NC(=S)N(Cc1ccccc1)c1ccccn1)C1CCCCC1	1	-2	24*	0	8	-4
COc1ccc(-c2cc(C(=O)N3CCN(C(=O)c4ccccc4F)CC3)[nH]n2)cc1	-2	-1	-5	-1	nt	nt
O=C1CC(=O)CC(c2ccccc2)C1	-3	-5	2	-4	nt	nt
